Test results taken from ChEMBL document CHEMBL1124824, “Synthesis and biological activity of atrial natriuretic factor analogues: effect of modifications to the disulfide bridge” (J Med Chem, 1990).
Starred links: 1 amine or outer side, 2 acyl side, 3 side chain; linkers in the order of their positions; H or OH if unused. Positions of bridges follow the written chain, without caps; N, C: chain ends. Non-standard residues stand in square brackets, D forms with d. Residues, ends and D or L forms follow the SMILES beside them. βAsp = O=C(O)[C@H](CC(=O)[*:2])N[*:1]; Asu = N[C@@H](CCCCCC(=O)O)C(=O)O; Pen = CC(C)(S)[C@H](N)C(=O)O; hCys = N[C@@H](CCS)C(=O)O; X2 = O=C(CCC[*:2])[*:1]; X1 = O=C(CC[*:2])[*:1]; CO = O=C([*:1])[*:2]

What was measured:
Oryctolagus cuniculus = species: Oryctolagus cuniculus; test: Compound was tested for the inhibition of the stimulated contractions of the superfused rabbit thoracic aortic rings.; type: functional, Aorta
Outline: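 Rabbit thoracic aorta rings (4 mm) were held isometrically at 10-g resting tension, superfused and precontracted with phenylephrine. Test peptide was added to the superfusate above the tissue in successively higher doses after each recovery. Doses were based on peptide content. EC50 came from the dose-response curve, mean of three determinations ± SEM.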

[1] = biological target: T1, Atrial natriuretic peptide receptor 2 (Bos taurus, UniProt P46197); test: Binding affinity was determined based on the displacement of [125]r-ANF (99-126) from binding sites on bovine adrenal zona glomerulosa cell membranes (Atrionatriuretic peptide receptor B)
T1 sequence (P46197 whole entry): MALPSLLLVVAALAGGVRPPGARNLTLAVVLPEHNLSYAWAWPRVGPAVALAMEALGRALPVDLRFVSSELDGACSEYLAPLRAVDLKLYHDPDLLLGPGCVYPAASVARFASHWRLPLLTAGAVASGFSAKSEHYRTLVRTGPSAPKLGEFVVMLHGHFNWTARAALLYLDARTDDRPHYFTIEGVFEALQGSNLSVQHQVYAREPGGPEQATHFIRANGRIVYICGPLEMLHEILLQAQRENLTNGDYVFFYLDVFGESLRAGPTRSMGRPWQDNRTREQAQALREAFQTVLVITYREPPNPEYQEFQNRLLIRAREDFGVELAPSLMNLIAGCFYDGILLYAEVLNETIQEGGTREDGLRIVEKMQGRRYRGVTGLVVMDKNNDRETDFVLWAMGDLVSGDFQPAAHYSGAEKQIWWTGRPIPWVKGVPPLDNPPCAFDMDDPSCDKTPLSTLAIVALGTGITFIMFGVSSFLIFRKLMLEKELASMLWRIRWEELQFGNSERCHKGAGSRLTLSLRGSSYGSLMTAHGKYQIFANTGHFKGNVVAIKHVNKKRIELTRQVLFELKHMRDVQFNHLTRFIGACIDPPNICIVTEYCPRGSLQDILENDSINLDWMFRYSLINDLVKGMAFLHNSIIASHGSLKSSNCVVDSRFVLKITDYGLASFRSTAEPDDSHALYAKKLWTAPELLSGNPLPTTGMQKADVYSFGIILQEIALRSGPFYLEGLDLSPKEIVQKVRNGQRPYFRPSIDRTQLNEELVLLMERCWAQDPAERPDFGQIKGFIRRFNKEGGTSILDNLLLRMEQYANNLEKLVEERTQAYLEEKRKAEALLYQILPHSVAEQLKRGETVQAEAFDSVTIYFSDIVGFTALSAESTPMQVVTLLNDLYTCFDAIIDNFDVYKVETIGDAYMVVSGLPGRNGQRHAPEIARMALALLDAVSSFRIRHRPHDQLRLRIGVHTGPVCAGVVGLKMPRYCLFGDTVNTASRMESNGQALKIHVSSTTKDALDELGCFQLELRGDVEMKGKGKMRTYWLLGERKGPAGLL

[2] = biological target: T2, Atrial natriuretic peptide receptor 3 (Mus musculus, UniProt P70180); test: Binding affinity was determined based on the displacement of [125]r-ANF (99-126) from binding sites on mouse fibroblasts (NIH 3T3) cells (Atrionatriuretic peptide receptor C).
T2 sequence (P70180 whole entry): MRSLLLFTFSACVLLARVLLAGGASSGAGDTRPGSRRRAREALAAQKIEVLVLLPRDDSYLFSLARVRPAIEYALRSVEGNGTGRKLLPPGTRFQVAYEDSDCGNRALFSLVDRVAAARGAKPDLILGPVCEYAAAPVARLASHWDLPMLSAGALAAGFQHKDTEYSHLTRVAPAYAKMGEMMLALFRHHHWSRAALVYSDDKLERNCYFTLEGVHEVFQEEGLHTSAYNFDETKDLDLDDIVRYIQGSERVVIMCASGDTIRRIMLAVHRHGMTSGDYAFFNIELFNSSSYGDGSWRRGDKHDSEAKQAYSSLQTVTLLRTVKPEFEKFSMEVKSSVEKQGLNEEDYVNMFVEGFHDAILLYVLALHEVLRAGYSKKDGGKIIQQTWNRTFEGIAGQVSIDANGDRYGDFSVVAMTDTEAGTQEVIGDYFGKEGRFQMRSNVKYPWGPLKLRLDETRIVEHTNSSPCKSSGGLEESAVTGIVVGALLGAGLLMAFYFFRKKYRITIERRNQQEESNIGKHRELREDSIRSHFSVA

Rattus norvegicus [3] = species: Rattus norvegicus; test: Compound was tested for the K+ excretion for treated over control animals; type: functional
Outline: (§1)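 Male Sprague-Dawley rats (300-325 g) under halothane/lidocaine had femoral artery, femoral vein and bladder cannulated. After at least 1 h of recovery in restraint, they received Ringer's (1.2 mL/h), with 10-min urine collections over a 30-min control period. Infusion of 0.5 μg/kg per min for 30 min and a 30-min Ringer's recovery followed. Na+, K+ and Cl- were measured with an electrolyte analyzer, reported as treated minus control μmol/sample. Volume ratio is treated/control over three consecutive 10-min samples, six animals.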

Rattus norvegicus [4] = species: Rattus norvegicus; test: Compound was tested for the Na+ excretion for treated over control animals; type: functional; outline: as §1
Rattus norvegicus [5] = species: Rattus norvegicus; test: Compound was tested for antihypertensive activity in 5/6 nephrectomized rats.; type: functional
Outline: (§2)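 Rats were anesthetized with halothane after skin infiltration with 2% lidocaine, and the femoral artery and vein were cannulated. After recovery, arterial pressure was recorded. A saline control period was followed by i.v. infusion in 30-min steps at 0.1, 0.2, 0.5 and 1.0 μg/kg per min (70 μL/kg per min). Hydralazine (100 μg/kg per min) was given for standardization. ED50 is in nmol/kg per min, from six animals.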

Rattus norvegicus [6] = species: Rattus norvegicus; test: Compound was tested for antihypertensive activity in DOCA nephrectomized rats.; type: functional; outline: as §2

Structure (SMILES): CC[C@H](C)[C@@H]1NC(=O)[C@H](CCCN=C(N)N)NC(=O)[C@H](CC(=O)O)NC(=O)[C@H]([C@@H](C)CC)NC(=O)[C@H](CCCN=C(N)N)NC(=O)CNC(=O)CNC(=O)[C@H](Cc2ccccc2)NC(=O)CCSCC[C@@H](C(=O)N[C@@H](CC(N)=O)C(=O)N[C@@H](CO)C(=O)N[C@@H](Cc2ccccc2)C(=O)N[C@@H](CCCN=C(N)N)C(=O)N[C@@H](Cc2ccc(O)cc2)C(=O)O)NC(=O)CNC(=O)[C@H](CC(C)C)NC(=O)CNC(=O)[C@H](CO)NC(=O)[C@H](CCC(N)=O)NC(=O)[C@H](C)NC(=O)CNC1=O (FGGRIDRIGAQSGLG[hCys]NSFRY-OH; linker N-16 via X1)
- EC50 (Oryctolagus cuniculus): 3.5e-10 M 50ul-1
- IC50 [1]: 7.8 nM
- IC50 [2]: 0.21 nM

Structure (SMILES): CC[C@H](C)[C@@H]1NC(=O)[C@H](CCCN=C(N)N)NC(=O)[C@H](CC(=O)O)NC(=O)[C@H]([C@@H](C)CC)NC(=O)[C@H](CCCN=C(N)N)NC(=O)CNC(=O)CNC(=O)[C@H](Cc2ccccc2)NC(=O)CCC=CC[C@@H](C(=O)N[C@@H](CC(N)=O)C(=O)N[C@@H](CO)C(=O)N[C@@H](Cc2ccccc2)C(=O)N[C@@H](CCCN=C(N)N)C(=O)N[C@@H](Cc2ccc(O)cc2)C(=O)O)NC(=O)CNC(=O)[C@H](CC(C)C)NC(=O)CNC(=O)[C@H](CO)NC(=O)[C@H](CCC(N)=O)NC(=O)[C@H](C)NC(=O)CNC1=O
- EC50 (Oryctolagus cuniculus): 5.5e-10 M 50ul-1
- IC50 [1]: 51 nM
- IC50 [2]: 0.63 nM

Structure (SMILES): CC[C@H](C)[C@@H]1NC(=O)[C@H](CCCN=C(N)N)NC(=O)[C@H](CC(=O)O)NC(=O)[C@H]([C@@H](C)CC)NC(=O)[C@H](CCCN=C(N)N)NC(=O)CNC(=O)CNC(=O)[C@H](Cc2ccccc2)NC(=O)CCCCC[C@@H](C(=O)N[C@@H](CC(N)=O)C(=O)N[C@@H](CO)C(=O)N[C@@H](Cc2ccccc2)C(=O)N[C@@H](CCCN=C(N)N)C(=O)N[C@@H](Cc2ccc(O)cc2)C(=O)O)NC(=O)CNC(=O)[C@H](CC(C)C)NC(=O)CNC(=O)[C@H](CO)NC(=O)[C@H](CCC(N)=O)NC(=O)[C@H](C)NC(=O)CNC1=O (FGGRIDRIGAQSGLG[Asu]NSFRY-OH; lactam N-16)
- EC50 (Oryctolagus cuniculus): 4.8e-10 M 50ul-1
- IC50 [1]: 28.8 nM
- IC50 [2]: 0.78 nM

Structure (SMILES): CC[C@H](C)[C@@H]1NC(=O)[C@H](CCCN=C(N)N)NC(=O)[C@H](CC(=O)O)NC(=O)[C@H]([C@@H](C)CC)NC(=O)[C@H](CCCN=C(N)N)NC(=O)CNC(=O)CNC(=O)[C@H](Cc2ccccc2)NC(=O)CCCSC[C@@H](C(=O)N[C@@H](CC(N)=O)C(=O)N[C@@H](CO)C(=O)N[C@@H](Cc2ccccc2)C(=O)N[C@@H](CCCN=C(N)N)C(=O)N[C@@H](Cc2ccc(O)cc2)C(=O)O)NC(=O)CNC(=O)[C@H](CC(C)C)NC(=O)CNC(=O)[C@H](CO)NC(=O)[C@H](CCC(N)=O)NC(=O)[C@H](C)NC(=O)CNC1=O (FGGRIDRIGAQSGLGCNSFRY-OH; linker N-16 via X2)
- EC50 (Oryctolagus cuniculus): 2.6e-10 M 50ul-1
- IC50 [1]: 6.17 nM
- IC50 [2]: 0.56 nM

Structure (SMILES): CC[C@H](C)[C@H](NC(=O)[C@H](CCCN=C(N)N)NC(=O)[C@H](CC(=O)O)NC(=O)[C@@H](NC(=O)[C@H](CCCN=C(N)N)NC(=O)CNC(=O)CNC(=O)[C@H](Cc1ccccc1)NC(=O)N[C@@H](CC(=O)OC)C(=O)O)[C@@H](C)CC)C(=O)NCC(=O)N[C@@H](C)C(=O)N[C@@H](CCC(N)=O)C(=O)N[C@@H](CO)C(=O)NCC(=O)N[C@@H](CC(C)C)C(=O)NCC(=O)N[C@@H](CS)C(=O)N[C@@H](CC(N)=O)C(=O)N[C@@H](CO)C(=O)N[C@@H](Cc1ccccc1)C(=O)N[C@@H](CCCN=C(N)N)C(=O)N[C@@H](Cc1ccc(O)cc1)C(=O)O ({OMe-βAsp-CO}-FGGRIDRIGAQSGLGCNSFRY-OH)
- EC50 (Oryctolagus cuniculus): 1.4e-10 M 50ul-1
- Electrolyte excretion (Rattus norvegicus [3]): 23.5 uM sample-1
- Electrolyte excretion (Rattus norvegicus [4]): 38.1 uM sample-1
- IC50 [1]: 8.67 nM
- ED50 (Rattus norvegicus [5]): >2 nM/min/kg
- ED50 (Rattus norvegicus [6]): >4 nM/min/kg

Structure (SMILES): CC[C@H](C)[C@@H]1NC(=O)[C@H](CCCN=C(N)N)NC(=O)[C@H](CC(=O)O)NC(=O)[C@H]([C@@H](C)CC)NC(=O)[C@H](CCCN=C(N)N)NC(=O)CNC(=O)CNC(=O)[C@H](Cc2ccccc2)NC(=O)[C@@H](NC(=O)[C@H](CO)NC(=O)[C@@H](N)CO)CSSC[C@@H](C(=O)N[C@@H](CC(N)=O)C(=O)N[C@@H](CO)C(=O)N[C@@H](Cc2ccccc2)C(=O)N[C@@H](CCCN=C(N)N)C(=O)N[C@@H](Cc2ccc(O)cc2)C(=O)O)NC(=O)CNC(=O)[C@H](CC(C)C)NC(=O)CNC(=O)[C@H](CO)NC(=O)[C@H](CCC(N)=O)NC(=O)[C@H](C)NC(=O)CNC1=O (H-SSCFGGRIDRIGAQSGLGCNSFRY-OH; disulfide 3-19) [listing 1 of 2 here]
- IC50 [1]: 1.37 nM
- IC50 [2]: 0.35 nM

Structure (SMILES): CC[C@H](C)[C@@H]1NC(=O)[C@H](CCCN=C(N)N)NC(=O)[C@H](CC(=O)O)NC(=O)[C@H]([C@@H](C)CC)NC(=O)[C@H](CCCN=C(N)N)NC(=O)CNC(=O)CNC(=O)[C@H](Cc2ccccc2)NC(=O)CCCSC(C)(C)[C@@H](C(=O)N[C@@H](CC(N)=O)C(=O)N[C@@H](CO)C(=O)N[C@@H](Cc2ccccc2)C(=O)N[C@@H](CCCN=C(N)N)C(=O)N[C@@H](Cc2ccc(O)cc2)C(=O)O)NC(=O)CNC(=O)[C@H](CC(C)C)NC(=O)CNC(=O)[C@H](CO)NC(=O)[C@H](CCC(N)=O)NC(=O)[C@H](C)NC(=O)CNC1=O (FGGRIDRIGAQSGLG[Pen]NSFRY-OH; linker N-16 via X2)
- EC50 (Oryctolagus cuniculus): 6.8e-10 M 50ul-1
- IC50 [1]: 7.8 nM
- IC50 [2]: 0.35 nM

Structure (SMILES): CC[C@H](C)[C@@H]1NC(=O)[C@H](CCCN=C(N)N)NC(=O)[C@H](CC(=O)O)NC(=O)[C@H]([C@@H](C)CC)NC(=O)[C@H](CCCN=C(N)N)NC(=O)CNC(=O)CNC(=O)[C@H](Cc2ccccc2)NC(=O)[C@@H](NC(=O)[C@H](CO)NC(=O)[C@@H](N)CO)CSSC[C@@H](C(=O)N[C@@H](CC(N)=O)C(=O)N[C@@H](CO)C(=O)N[C@@H](Cc2ccccc2)C(=O)N[C@@H](CCCN=C(N)N)C(=O)N[C@@H](Cc2ccc(O)cc2)C(=O)O)NC(=O)CNC(=O)[C@H](CC(C)C)NC(=O)CNC(=O)[C@H](CO)NC(=O)[C@H](CCC(N)=O)NC(=O)[C@H](C)NC(=O)CNC1=O (H-SSCFGGRIDRIGAQSGLGCNSFRY-OH; disulfide 3-19) [listing 2 of 2 here]
- EC50 (Oryctolagus cuniculus): 8.9e-11 M 50ul-1
